ChEMBL document CHEMBL1129688, “ATP-citrate lyase as a target for hypolipidemic intervention. Design and synthesis of 2-substituted butanedioic acids as novel, potent inhibitors of the enzyme” (J Med Chem, 1996)
pKi: −log10 of the molar value. Each block holds one compound with its values, some of them ahead of it.

Assays:
HepG2 [1] = assay: Percent control of ATP levels in human hepatoma cell line HepG2 at 300 uM concentration; assay type: functional
How it was run: (§1)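 Serum-starved HepG2 cells (grown to 80–90% confluence in DMEM/10% FCS, then overnight without serum) were exposed to vehicle or compound at the stated final concentration for 2.5 h. Cellular ATP was then measured as a toxicity check and expressed as % of vehicle control.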

HepG2 [2] = assay: Percent control of ATP levels in human hepatoma cell line HepG2 at 100 uM concentration; assay type: functional; how it was run: as §1
HepG2 [3] = assay: Percent control of ATP levels in human hepatoma cell line HepG2 at 1000 uM concentration; assay type: functional; how it was run: as §1
HepG2 [4] = assay: Percent reduction of cholesterol synthesis in human hepatoma cell line HepG2 at 300 uM concentration; assay type: functional; design: scale not given: the % may be the effect or the level left
How it was run: (§2)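 HepG2 cells were grown in DMEM with Hepes, bicarbonate, glutamine and 10% FCS to 80–90% confluence, then kept overnight serum-free. Vehicle or compound was added at the stated final concentration for 2.5 h. ³H2O (71 μCi/mmol) was present for the final 90 min. Synthesis rates came from ³H incorporated into cellular cholesterol or fatty acids, relative to vehicle control.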

HepG2 [5] = assay: Percent reduction of cholesterol synthesis in human hepatoma cell line HepG2 at 1000 uM concentration; assay type: functional; how it was run: as §2
HepG2 [6] = assay: Percent reduction of fatty acid synthesis in human hepatoma cell line HepG2 at 300 uM concentration; assay type: functional; design: scale not given: the % may be the effect or the level left; how it was run: as §2
HepG2 [7] = assay: Percent reduction of fatty acid synthesis in human hepatoma cell line HepG2 at 100 uM concentration; assay type: functional; design: scale not given: the % may be the effect or the level left; how it was run: as §2
HepG2 [8] = assay: Percent reduction of fatty acid synthesis in human hepatoma cell line HepG2 at 1000 uM concentration; assay type: functional; how it was run: as §2
HepG2 [9] = assay: Percent reduction of cholesterol synthesis in human hepatoma cell line, HepG2 at 100 uM concentration; assay type: functional; design: scale not given: the % may be the effect or the level left; how it was run: as §2
HepG2 [10] = assay: Percent control of ATP levels in human hepatoma cell line, HepG2 at 1000 uM concentration; assay type: functional; how it was run: as §1
HepG2 [11] = assay: Percent control of ATP levels in human hepatoma cell line, HepG2 at 100 uM concentration; assay type: functional; how it was run: as §1
HepG2 [12] = assay: Percent control of ATP levels in human hepatoma cell line HepG2 at […] uM concentration; assay type: functional
ATP-citrate synthase = biological target: T1, ATP-citrate synthase (Rattus norvegicus, UniProt P16638); assay: Inhibition of recombinant ATP-Citrate Lyase activity as […] dehydrogenase catalyzed reduction of oxaloacetate by NADH; details: in the assay text read “purified rat ATP-Citrate Lyase” for “recombinant ATP-Citrate Lyase”
T1 sequence (P16638 whole entry): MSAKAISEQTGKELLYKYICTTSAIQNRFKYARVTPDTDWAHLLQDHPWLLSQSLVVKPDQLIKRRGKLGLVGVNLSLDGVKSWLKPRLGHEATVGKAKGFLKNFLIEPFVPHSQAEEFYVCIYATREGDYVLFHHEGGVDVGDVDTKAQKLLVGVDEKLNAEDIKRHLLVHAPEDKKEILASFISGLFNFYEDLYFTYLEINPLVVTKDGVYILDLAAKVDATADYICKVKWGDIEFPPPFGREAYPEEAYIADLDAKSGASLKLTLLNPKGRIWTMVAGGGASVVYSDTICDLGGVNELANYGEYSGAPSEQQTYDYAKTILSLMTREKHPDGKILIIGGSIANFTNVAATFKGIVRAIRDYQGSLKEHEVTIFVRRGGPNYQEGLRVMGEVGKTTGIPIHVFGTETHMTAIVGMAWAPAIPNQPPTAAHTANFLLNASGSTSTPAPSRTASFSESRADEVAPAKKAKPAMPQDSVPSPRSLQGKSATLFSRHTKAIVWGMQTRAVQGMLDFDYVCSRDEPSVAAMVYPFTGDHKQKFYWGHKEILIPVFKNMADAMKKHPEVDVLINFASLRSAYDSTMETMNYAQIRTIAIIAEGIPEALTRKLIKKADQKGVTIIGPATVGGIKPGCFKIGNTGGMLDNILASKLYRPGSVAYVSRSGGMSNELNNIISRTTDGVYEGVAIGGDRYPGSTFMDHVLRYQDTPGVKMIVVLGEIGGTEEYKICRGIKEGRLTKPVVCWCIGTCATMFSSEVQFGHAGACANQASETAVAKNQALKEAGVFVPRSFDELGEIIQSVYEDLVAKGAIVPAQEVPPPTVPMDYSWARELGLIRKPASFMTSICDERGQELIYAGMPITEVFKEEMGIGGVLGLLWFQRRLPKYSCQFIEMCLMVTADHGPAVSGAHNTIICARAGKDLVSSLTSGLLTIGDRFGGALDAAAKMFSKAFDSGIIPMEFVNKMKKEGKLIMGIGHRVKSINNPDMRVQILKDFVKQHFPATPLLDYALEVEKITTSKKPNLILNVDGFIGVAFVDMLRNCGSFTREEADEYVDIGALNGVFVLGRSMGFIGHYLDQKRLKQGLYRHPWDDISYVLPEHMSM
How it was run: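 Purified rat ACL or recombinant human ACL was assayed by coupling oxaloacetate formation to malate dehydrogenase reduction with NADH. Buffer: Tris 100 mM pH 8.0, MgCl2 10 mM, KCl 10 mM, DTT 10 mM, plus ATP and NADH. CoA was 200 μM, and citrate was added to 100 μM (its Km) to start the reaction. A340 decrease was followed over 20 min. Ki came from fitting v = Vmax/(2 + [I]/Ki), assuming citrate-competitive inhibition.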

HepG2 [13] = assay: Percent control of ATP levels in human hepatoma cell line HepG2 at 20 uM concentration; assay type: functional; how it was run: as §1
HepG2 [14] = assay: Percent reduction of cholesterol synthesis in human hepatoma cell line HepG2 at 20 uM concentration; assay type: functional; design: scale not given: the % may be the effect or the level left; how it was run: as §2
HepG2 [15] = assay: Percent reduction of fatty acid synthesis in human hepatoma cell line HepG2 at 20 uM concentration; assay type: functional; design: scale not given: the % may be the effect or the level left; how it was run: as §2
HepG2 [16] = assay: Percent control of ATP levels in human hepatoma cell line HepG2 at 30 uM concentration; assay type: functional; how it was run: as §1
HepG2 [17] = assay: Percent control of ATP levels in human hepatoma cell line HepG2 at 10 uM concentration; assay type: functional; how it was run: as §1
HepG2 [18] = assay: Percent reduction of cholesterol synthesis in human hepatoma cell line HepG2 at 100 uM concentration; assay type: functional; design: scale not given: the % may be the effect or the level left; how it was run: as §2

Structure (SMILES): O=C(O)C[C@@](O)(C(=O)O)[C@H](O)C(=O)O
Control (HepG2 [1]): 103%
Control (HepG2 [2]): 100%
Control (HepG2 [3]): 104%
Control (HepG2 [4]): 40%
Cholesterol synthesis (% of vehicle control) (HepG2 [5]): 15%
Control (HepG2 [6]): 79%
Control (HepG2 [7]): 87%
Fatty acid synthesis (% of vehicle control) (HepG2 [8]): 57%
Control (HepG2 [9]): 110%

Structure (SMILES): CC(=O)OCOC(=O)CC(O)(CSCCCCCCc1ccc(Cl)cc1Cl)C(=O)OCOC(C)=O (stereo unspecified)
Control (HepG2 [10]): 60%
Control (HepG2 [11]): 111%
Cholesterol synthesis (% of vehicle control) (HepG2 [5]): 13%
Control (HepG2 [7]): 100%
Fatty acid synthesis (% of vehicle control) (HepG2 [8]): 16%

pKi (ATP-citrate synthase): 5.17
Structure (SMILES): O=C(O)CC(O)(CSCCCCCc1ccc(Cl)cc1Cl)C(=O)O (stereo unspecified)
Control (HepG2 [12]): 84%
Cholesterol synthesis (% of vehicle control) (HepG2 [5]): 14%
Control (HepG2 [13]): 102%
Control (HepG2 [14]): 104%
Fatty acid synthesis (% of vehicle control) (HepG2 [8]): 16%
Control (HepG2 [15]): 96%

Structure (SMILES): CCOC(=O)CC(O)(CSCCCCCCc1ccc(Cl)cc1Cl)C(=O)OCC (stereo unspecified)
Control (HepG2 [16]): 86%
Control (HepG2 [2]): 81%
Control (HepG2 [7]): 6%
Control (HepG2 [17]): 91%
Control (HepG2 [18]): 3%
